Assay results from paper PMC11529722 (Science Advances, 2024).

Key:
elastase = assay: elastase; conditions: set for optimal enzyme activity, up to 1 hour
pepsin [1] = assay: pepsin in hydrochloric acid solution; conditions: 37°C, up to 150 min
pronase = assay: pronase; conditions: set for optimal enzyme activity, up to 1 hour
chymotrypsin = assay: chymotrypsin; conditions: set for optimal enzyme activity, up to 1 hour
R6/2 mice [2] = assay: In vivo efficacy in HD R6/2 mice: body weight, survival, behavior; parameters: species or system mouse
Outline: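 Male hemizygous R6/2 mice (HD exon 1, 100–150 CAG) and WT littermates. Saline, peptide (3 mg kg⁻¹ day⁻¹) or polymer (1.69 mg kg⁻¹ day⁻¹) given by subcutaneous 28-day osmotic pump from 6 weeks; pump replaced after 4 weeks. Weekly tail suspension 20 s, weeks 7–13, clasping scored 0–3. Body weight and survival recorded throughout. 13–32 mice/group for behaviour.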

pepsin [3] = biological target: pepsin (Sus scrofa, UniProt P00791); assay: Enzymatic degradation assay with pepsin by HPLC; assay type: in vitro ADME; conditions: pepsin 0.1 μM, pH 2, peptide 200 μM, 37°C, up to 150 min, analytical HPLC
Chain of pepsin (Sus scrofa, UniProt P00791) (P00791 60-385): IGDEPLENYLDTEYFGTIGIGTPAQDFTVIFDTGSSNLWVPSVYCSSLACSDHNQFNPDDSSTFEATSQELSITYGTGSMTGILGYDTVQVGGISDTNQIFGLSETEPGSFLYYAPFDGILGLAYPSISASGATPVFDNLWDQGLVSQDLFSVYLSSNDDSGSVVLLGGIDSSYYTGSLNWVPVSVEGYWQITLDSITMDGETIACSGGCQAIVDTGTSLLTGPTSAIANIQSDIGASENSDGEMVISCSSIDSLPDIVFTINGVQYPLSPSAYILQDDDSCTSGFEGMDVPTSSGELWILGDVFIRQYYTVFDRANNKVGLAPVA

[4] = test system: pronase, chymotrypsin, elastase; assay: Enzyme degradation resistance by SDS-PAGE; assay type: in vitro ADME; conditions: treated separately with pronase, chymotrypsin and elastase for 1 hour, Coomassie Blue
HdhQ111 cells = assay: Mitochondrial fragmentation assay; assay type: cell-based, mouse; conditions: 3 μM three times for 3 days, anti-Tom20, at least 95 cells per group, n = 3
Outline: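 HdhQ111 cells dosed at 3 μM three times over 3 days. Fixed in 4% PFA 20 min, permeabilised with 0.1% Triton X-100, blocked with 2% goat serum. Anti-Tom20 (1:4000) overnight at 4°C, Alexa 488 secondary 2 h RT, Hoechst nuclei stain. Confocal imaging; % cells with fragmented mitochondria, ≥95 cells/group, ≥3 independent replicates.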

C57BL/6J mice [5] = assay: Toxicity in C57BL/6J mice: complete blood count; assay type: in vivo, mouse; conditions: C57BL/6J WT mice, 3 mg/kg with respect to peptide, Alzet osmotic pump, 8 weeks
Outline: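 Healthy male C57BL/6J mice in three groups (n = 3 to 4 per group) received test compound at 3 mg/kg with respect to peptide, or saline as negative control, via subcutaneously implanted osmotic pump for 8 weeks.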

VCP protein = VCP protein (Homo sapiens, UniProt P55072); assay: BLI; assay type: binding; conditions: immobilized VCP
Chain of VCP protein (P55072 whole entry, species assumed): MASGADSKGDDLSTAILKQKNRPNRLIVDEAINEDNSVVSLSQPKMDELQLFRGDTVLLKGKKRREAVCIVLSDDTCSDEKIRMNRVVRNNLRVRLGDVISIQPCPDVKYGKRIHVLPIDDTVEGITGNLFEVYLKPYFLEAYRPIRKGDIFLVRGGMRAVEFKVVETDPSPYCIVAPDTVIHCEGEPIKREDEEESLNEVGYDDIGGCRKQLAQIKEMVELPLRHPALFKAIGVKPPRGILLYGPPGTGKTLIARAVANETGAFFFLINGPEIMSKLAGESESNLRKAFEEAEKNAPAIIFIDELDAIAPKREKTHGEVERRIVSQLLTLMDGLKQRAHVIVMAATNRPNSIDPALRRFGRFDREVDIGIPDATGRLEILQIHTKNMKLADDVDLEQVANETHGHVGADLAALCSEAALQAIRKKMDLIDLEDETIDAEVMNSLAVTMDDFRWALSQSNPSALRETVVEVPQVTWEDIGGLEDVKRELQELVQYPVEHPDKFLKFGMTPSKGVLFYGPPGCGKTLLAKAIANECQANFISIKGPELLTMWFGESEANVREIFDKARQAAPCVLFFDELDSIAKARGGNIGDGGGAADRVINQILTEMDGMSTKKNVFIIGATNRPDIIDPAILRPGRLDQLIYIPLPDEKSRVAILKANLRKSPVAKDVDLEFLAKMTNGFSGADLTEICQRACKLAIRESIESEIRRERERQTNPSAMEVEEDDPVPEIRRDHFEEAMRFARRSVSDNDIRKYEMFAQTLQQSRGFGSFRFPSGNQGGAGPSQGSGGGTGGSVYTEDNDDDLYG
Outline: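 Anti-His biosensor hydrated, then His-tagged VCP (50 µg/ml in sodium acetate buffer, pH 6.5) immobilized. Test compound (peptide or polymer) dissolved in tris buffer (pH 8.4) and run over a range of concentrations as analyte. KD, on-rate (ka) and off-rate (kd) were measured for each analyte by biolayer interferometry (BLItz).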

red blood cells = assay: Hemocompatibility: hemolysis; conditions: human red blood cells in PBS, 37°C, 1 hour, absorbance 405 nm, n = 4
Outline: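 Na citrate-anticoagulated whole human blood spun 500g 5 min. Plasma replaced with 150 mM NaCl; wash repeated twice more; RBCs resuspended in PBS. Compound added 1:20 (v/v) to RBC suspension, 37°C 1 h, n = 4. Spun 500g 5 min; supernatant transferred for reading. 20% Triton X-100 positive control; PBS vehicle.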

C3a in human serum = assay: C3a complement activation ELISA; conditions: human serum 4 hours; P1 at 9.9 and 33 μM (3 and 10 mg/kg); n = 4
Outline: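 Test compound incubated in human serum at 1:250 and 1:500 (compound:serum) for 4 h, then diluted. C3a ELISA: 2 h in C3a antibody-coated wells with shaking, 3 washes, biotin primary antibody 1 h, washes, streptavidin 1 h, substrate 30 min, absorbance 450 nm. Cobra venom factor positive control; DPBS vehicle.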

R6/2 mice [6] = assay: Neuropathology in striatum of R6/2 mice; assay type: in vivo, mouse; conditions: 13-week-old R6/2 mice
R6/2 mice [7] = assay: VCP level in striatal mitochondrial fractions of R6/2 mice; assay type: in vivo, mouse; conditions: 13-week-old R6/2 mice, WB, ATPB loading control
Outline: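 Striatum of 13-week-old pump-dosed mice homogenised in 250 mM sucrose, 20 mM Hepes pH 7.5, 10 mM KCl, 1.5 mM MgCl₂, EDTA/EGTA. Passed 20× through a 25-gauge needle, iced 30 min. Spun 800g 10 min, then supernatant 10,000g 20 min at 4°C; pellet washed and re-spun. Mitochondria lysed in 1% Triton X-100; VCP Western blot, ATPB loading control.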

C57BL/6J mice [8] = assay: Toxicity in C57BL/6J mice: histopathology scoring; assay type: in vivo, mouse; conditions: C57BL/6J WT mice, 3 mg/kg with respect to peptide, Alzet osmotic pump, 8 weeks, blinded pathologist
Outline: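 Male C57BL/6J mice, three groups of n = 3–4. Saline, peptide or polymer (3 mg/kg with respect to peptide) given by subcutaneous osmotic pump for 8 weeks.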

## HVLVMSATRR
elastase
  not cleaved: maintained molecular weight after 1 hour
Pepsin [1]
  not cleaved: no cleavage observed for up to 150 min
pronase
  not cleaved: maintained molecular weight after 1 hour
chymotrypsin
  not cleaved: maintained molecular weight after 1 hour

## HVLVMSATRR [P1]
R6/2 mice [2]; WT littermates, P1 1.69 mg kg^−1 day^−1, 6 to 13 weeks of age
  effects of treatment on WT mice: no significant effects on motor activity, body weight, or neuropathology
R6/2 mice [2]; male R6/2 mice, 3 mg kg^−1 day^−1 per peptide (P1 1.69 mg kg^−1 day^−1), Alzet pump, 6 to 13 weeks of age
  body weight vs R6/2 saline control: significantly inhibiting weight loss
R6/2 mice [2]; male R6/2 mice, 3 mg kg^−1 day^−1 per peptide, Alzet pump, 6 to 13 weeks of age
  survival vs R6/2 saline control: extended survival
R6/2 mice [2]; male R6/2 mice, tail suspension test
  clasping times compared to HV3-TAT-treated mice: shorter clasping times
R6/2 mice [2]; male R6/2 mice, tail suspension test weekly, 3 mg kg^−1 day^−1 per peptide, Alzet pump
  hindlimb clasping behavior: attenuated the clasping behavior
Pepsin [3]
  cleavage by pepsin: no cleavage observed
[4]
  molecular weight after enzyme treatment (gel electrophoresis): maintained molecular weight
HdhQ111 cells
  mitochondrial fragmentation vs vehicle: marked reduction in the number of fragmented mitochondria
C57BL/6J mice [5]
  complete blood count and blood chemistry profile vs saline: no significant deviation of any markers
VCP protein
  fold decrease in dissociation constant compared to the HV3-TAT peptide: 150 fold
VCP protein; dissociation rate constant
  koff: 2.5e-05 s⁻¹
Red blood cells
  hemolytic activity compared to vehicle control: nonsignificant
C3a in human serum
  C3a complement activation compared to vehicle: did not show a statistically significant difference in activity
R6/2 mice [6]; Western blot
  striatal BDNF level compared to the HV3-TAT treatment group: significantly higher level of BDNF
R6/2 mice [6]; anti-Htt EM48 staining, n = 6
  mtHtt aggregates in striatum vs saline-treated R6/2 mice: reduced number of mtHtt aggregates
R6/2 mice [6]; n = 6
  DARPP-32 immunohistochemical staining in striatum: Enhanced levels of DARPP-32
R6/2 mice [7]
  VCP level on striatal mitochondria: blocks aberrant VCP mitochondrial translocation
C57BL/6J mice [8]
  organ pathology vs saline control group: no significant differences in pathology
